The values below come from ChEMBL document CHEMBL4393692, “Thiazolidinone/thiazole based hybrids - New class of antitrypanosomal agents” (Eur J Med Chem, 2019).

SMILES strings stand for the structures.

A short description of data set [1]: Cytotoxicity against human AB943 cells assessed as reduction in cell viability after 5 days resazurin dye based fluorescence assay. The note with it: 120 h. An outline of the steps:
(§1)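 Human primary fibroblasts grown in RPMI with 25 mM HEPES pH 7.3 and 10% FCS, 37°C, 5% CO2. After trypsinisation, seeded at 5000 cells/well and incubated 24 h. Then washed and exposed to two-fold drug dilutions, final DMSO below 1%, for 5 days. Resazurin added, fluorescence read (ex 530/em 590 nm) after 4 h. Growth inhibition vs DMSO control. SI = IC50 fibroblast / IC50 T. b. gambiense.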

Data set [2] concerns Trypanosoma brucei gambiense. Nature of the data set: Antitrypanosomal activity against bloodstream form of Trypanosoma brucei gambiense Feo reduction in parasite growth after 72 hrs by resazurin dye based fluorescence assay. In kind it is functional, organism-based. The procedure, abridged:
(§2)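 Bloodstream parasites cultured in HMI9 with 10% FCS at 37°C under 5% CO2. Log-phase cells harvested at 3000xg, plated at 10^5 cells/ml with dilutions from 10 down to 0.625 µg/ml (DMSO stocks) for 72 h. Resazurin added at 45 µM final, fluorescence read after a further 4 h. Inhibition vs DMSO control. IC50 from dose-response curve, mean ± SD of three independent experiments.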
(The colour change of resazurin is a common sign of viable cells or microbes.)

Data set [3] can be described thus: Selectivity index, ratio of IC50 for human AB943 cells to IC50 of bloodstream form of Trypanosoma brucei gambiense Feo. The note with it: read-out: Ratio IC50. In kind it is toxicity. An outline of the steps:
as §1

The subject of data set [4] is Trypanosoma brucei brucei. The data set can be described thus: Antitrypanosomal activity against bloodstream form of Trypanosoma brucei brucei 90-13 reduction in parasite growth after 72 hrs by resazurin dye based fluorescence assay. In kind it is functional, organism-based. Conditions: 90-13, 72 h. An outline of the steps: as §2
Data set [5] is described as follows: Acute toxicity in ip dosed mouse by Litchfield-Wilcoxon method. Conditions: in vivo. In kind it is organism-based. An outline of the steps: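 White male mice of 23-25 g; compounds dissolved in 0.9% NaCl saline with 1-2 drops Tween-80, stock prepared immediately before use. Single intraperitoneal injection at increasing doses within 100–1000 mg/kg, 4 or 5 dose levels with 6 animals per dose. LD50 derived by the Litchfield-Wilcoxon method.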

In general, IC50 refers to the point on the concentration scale where inhibition reaches its midpoint. As a reminder, the LD50 is the dose at which mortality reaches 50%. Turning to `CCC1S/C(=N\N=C\c2c(-c3ccccc3)[nH]c3ccccc23)NC1=O` (stereo not drawn), the IC50 in data set [1] amounted to 24.8 µM; in data set [2] it was 110 nM; in data set [4], 30 nM. The selectivity ratio in data set [3] worked out at 220. The same compound gave an LD50 in data set [5] of 220 mg/kg.

As to `CCC1S/C(=N\N=C\c2c(-c3ccc(Cl)cc3)[nH]c3ccccc23)N(c2ccc(O)cc2)C1=O` (stereo not drawn), the IC50 in data set [1] was 85.9 µM; in data set [2], 860 nM. In addition, in data set [3], the selectivity ratio was 100. The same compound came in with an LD50 in data set [5] of 330 mg/kg.

Regarding `CC(=O)OCCC1S/C(=N\N=C\c2c(-c3ccccc3)[nH]c3ccccc23)NC1=O` (stereo not drawn), the concentration for half-maximal inhibition (IC50) was found to be 20.9 µM in data set [1], 230 nM in data set [2] and 60 nM in data set [4]. Moreover, the selectivity ratio in data set [3] was 95. The LD50 in data set [5] came out at 200 mg/kg.

Consider `CC1S/C(=N\N=C\c2c(-c3ccc(Cl)cc3)[nH]c3ccccc23)NC1=O` (stereo not drawn), for which the results for the IC50 in data set [1] and in data set [2] were 5.22 µM and 2220 nM, respectively. Moreover, the selectivity ratio in data set [3] came to 2. Also, the LD50 in data set [5] worked out at 310 mg/kg.
